Source: publication PMC11383987 (bioRxiv, 2024)
Positions count from the first letter of the chain named.

What was measured:
[1] = test system: A. thaliana PIN3; assay: Xenopus oocyte efflux assay, PIN3 with PID kinase; type: cell-based, Arabidopsis thaliana; details: PIN3 with PID kinase in oocytes, NPA-sensitive, internal concentration 1 µM
Summary of the method: (§1)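 Xenopus oocytes received 150 ng PIN8 or PIN3 cRNA; PIN3 was given with or without 75 ng PID kinase cRNA. [3H]-IAA or [3H]-2,4-D was injected to an internal 1 µM, ± 10 μM NPA internally. Residual radioactivity per oocyte was counted by scintillation over a time course (10 oocytes per point) and set against the initial 100%. %/min rates came from linear regression; each replicate used a different female.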

[2] = target: T1, PIN8 N223A (Arabidopsis thaliana, UniProt Q9LFP6, N223A); assay: SSM electrophysiology peak current response, PIN8 N223A proteoliposomes; type: biochemical; details: for effect of N223A mutation on affinity/binding: PIN8 N223A vs WT
T1 sequence (Q9LFP6 1-367 N223A): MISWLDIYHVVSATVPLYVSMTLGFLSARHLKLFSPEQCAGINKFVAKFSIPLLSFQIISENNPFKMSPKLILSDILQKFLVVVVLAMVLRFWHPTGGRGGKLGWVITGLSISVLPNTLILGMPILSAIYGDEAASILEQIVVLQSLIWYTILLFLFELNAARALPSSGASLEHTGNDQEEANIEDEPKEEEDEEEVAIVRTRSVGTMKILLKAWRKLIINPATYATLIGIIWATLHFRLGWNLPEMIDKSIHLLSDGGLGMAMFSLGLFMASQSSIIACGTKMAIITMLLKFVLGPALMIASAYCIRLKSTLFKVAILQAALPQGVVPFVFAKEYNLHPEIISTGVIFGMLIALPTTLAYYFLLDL

[3] = target: T2, PIN8 N117A (Arabidopsis thaliana, UniProt Q9LFP6, N117A); assay: SSM electrophysiology peak current response, PIN8 N117A proteoliposomes; type: biochemical; details: 100 μM or 2 mM substrate, relative to WT
T2 sequence (Q9LFP6 1-367 N117A): T1 sequence (Q9LFP6 1-367 N223A) with N117A, A223N
Summary of the method: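 The N117A point mutant of PIN8 was made by site-directed mutagenesis. It was reconstituted in proteoliposomes in Ca2+-free Ringer pH 7.4 and immobilised on SSM sensors. Peak currents were recorded after a single solution exchange to 100 μM or 2 mM substrate and expressed relative to wild type. Mean ± s.e.m., n = 3 sensors; one-way ANOVA.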

[4] = target: T3, PIN8 (Arabidopsis thaliana, UniProt Q9LFP6); assay: Xenopus oocyte efflux assay, PIN8; type: cell-based; details: PIN8 in oocytes, NPA-sensitive, internal concentration 1 µM
T3 sequence (Q9LFP6 1-367): T1 sequence (Q9LFP6 1-367 N223A) with A223N
Summary of the method: as §1

[5] = test system: A. thaliana stem segments (wild type and pin1 mutants); assay: Arabidopsis stem segment transport assay; parameters: species or system Arabidopsis thaliana
Summary of the method: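 Stem sections (2 cm) were cut above the rosette of 5-week-old Col-0 or pin1 plants. They were inverted into buffer (500 pM IAA, 1% sucrose, 5 mM MES pH 5.5) ± 100 μM NPA for 2 h. They were then moved to buffer with 417 nM [3H]-IAA or [3H]-2,4-D ± NPA for 2 h. Three 5 mm segments were dissected and counted by liquid scintillation.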

[6] = target: T4, PIN8 I51Y (Arabidopsis thaliana, UniProt Q9LFP6, I51Y); assay: SSM electrophysiology peak current response, PIN8 I51Y proteoliposomes; type: biochemical; details: for Imax: PIN8 I51Y
T4 sequence (Q9LFP6 1-367 I51Y): T1 sequence (Q9LFP6 1-367 N223A) with I51Y, A223N

[7] = target: T3, PIN8; details: read-out: KD of IAA binding by PIN8, previously described; cited from earlier work
[8] = target: T3, PIN8; assay: KD of substrate binding by competition with NPA binding current; details: KD relative to IAA
Summary of the method: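 Purified PIN8 (LMNG) was reconstituted at LPR 10 into soy polar lipid/POPC liposomes in Ca2+-free Ringer pH 7.4 and adsorbed on SSM sensors. Current from 100 µM NPA was recorded with test compound at 0–1000 µM in both activating and non-activating solutions (3 s single exchange). KD was taken as the half-maximal point of a one-site fit of peak current inhibition. n = 3 sensors, 3 technical replicates each.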

SMILES | 2,4-D export rate relative to the IAA transport rate [1] | effect of N223A mutation on affinity/binding [2] | current response with N117A mutation [3] | 2,4-D export transport rate relative to that determined for IAA [4] | transport in pin1 mutants ([5]; pin1 mutant stem segments) | transport lower than IAA transport ([5]; wildtype plants, stem segments) | EC50 [6] | Imax [6] | Imax ([2]; PIN8 N223A) | Kd [7] | affinity lower compared to IAA [8]
O=C(O)COc1ccc(Cl)cc1Cl [2,4-D, 2,4-dichlorophenoxyacetic acid] | about half | completely abolishes binding | abolishes the current response | about half | completely abolished | about 20 fold | 641 ± 77 µM | 3 ± 0.8 nA |  |  | 
O=C(O)Cc1c[nH]c2ccccc12 [IAA, indole-3-acetic acid] |  | reduces affinity for IAA only slightly |  |  |  |  | 547 ± 171 µM | 2 ± 0.2 nA | 2 ± 0.8 nA | 40 ± 15 µM | 
O=C(O)COc1ccc(Cl)cc1 [4-CPA, 4-chlorophenoxyacetic acid] |  | completely abolishes binding | abolishes the current response |  |  |  | 1040 ± 252 µM | 3 ± 0.8 nA |  |  | ~ 8 fold
